# From ChEMBL document CHEMBL4308887, “Synthesis and biological evaluation of clovamide analogues with catechol functionality as potent Parkinson's disease agents in vitro and in vivo” (Bioorg Med Chem Lett, 2019)
# Legend:
# SH-SY5Y [1] = experiment: Neuroprotection against H2O2-induced cell death in human SH-SY5Y cells at 100 uM preincubated for 6 hrs followed by H2O2 addition and measured after 24 hrs by MTT assay relative to control; type: functional
# Summary of the method: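 Human SH-SY5Y neuroblastoma cells pretreated with compound at 100 μM for 6 h, then exposed to 600 μM H₂O₂ for 24 h; viability read by MTT and expressed as protection rate relative to untreated control. DMSO below 0.1% in all groups. Primary single-concentration screen; three independent experiments.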
# SH-SY5Y [2] = experiment: Neuroprotection against H2O2-induced cell death in human SH-SY5Y cells preincubated for 6 hrs followed by H2O2 addition and measured after 24 hrs by MTT assay; type: functional, cell-based
# Summary of the method: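 Primary screen at 100 μM, then dose-response. SH-SY5Y cells pretreated, then exposed to 600 μM H₂O₂ (the level chosen from a 100–1000 μM, 24 h viability titration). EC₅₀ is the concentration giving 50% of maximal effect. N-acetyl-L-cysteine served as positive control. DMSO below 0.1%. Mean ± S.E.M. of three experiments.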
Compound,Activity (SH-SY5Y [1]),EC50 (SH-SY5Y [2])
COC(=O)[C@H](Cc1ccccc1)NC(=O)/C=C/c1ccc(O)cc1,<50%,–
COC(=O)[C@H](Cc1ccc(O)cc1)NC(=O)/C=C/c1ccc(O)c(O)c1,>50%,11.3 µM
COC(=O)[C@H](Cc1ccc(O)cc1)NC(=O)/C=C/c1ccc(O)cc1,<50%,–
COC(=O)[C@H](Cc1ccccc1)NC(=O)/C=C/c1ccccc1,<50%,–
COC(=O)[C@H](Cc1ccc(O)cc1)NC(=O)/C=C/c1ccccc1,<50%,–
COC(=O)[C@H](Cc1ccc(O)c(O)c1)NC(=O)/C=C/c1ccc(O)cc1,>50%,19.1 µM
COC(=O)[C@H](Cc1ccc(O)c(O)c1)NC(=O)/C=C/c1ccc(O)c(OC)c1,>50%,23.8 µM
COC(=O)[C@H](Cc1ccccc1)NC(=O)/C=C/c1ccc(O)c(OC)c1,<50%,–
COC(=O)[C@H](Cc1ccc(O)cc1)NC(=O)/C=C/c1cccc(O)c1,<50%,–
COC(=O)[C@H](Cc1ccccc1)NC(=O)/C=C/c1cccc(O)c1,<50%,–
COC(=O)[C@H](Cc1ccc(O)cc1)NC(=O)/C=C/c1cccc(OC)c1,<50%,–
COC(=O)[C@H](Cc1ccc(O)c(O)c1)NC(=O)/C=C/c1cccc(O)c1,>50%,17.5 µM
CC(=O)N[C@@H](CS)C(=O)O [ACETYLCYSTEINE],–,1680 µM
O=C(O)/C=C/c1ccc(O)c(O)c1 [CAFFEIC ACID],–,33.8 µM
COC(=O)[C@H](Cc1ccc(O)c(O)c1)NC(=O)/C=C/c1ccc(O)c(O)c1 [N-CAFFEOYL-DOPA METHYL ESTER],>50%,15.6 µM
COC(=O)[C@H](Cc1ccc(O)c(O)c1)NC(=O)/C=C/c1ccccc1 [N-CINNAMOYL-DOPA METHYL ESTER],>50%,14.3 µM
